# Assay outcomes (PubChem)
# An excerpt weighted towards active compounds, which were near 4.1% of everything screened.
# MPTP block – mitochondrial permeability transition pore inhibitors, primary screen, biochemical, isolated mouse mitochondria, absorbance; inhibition, % at 10 µM; 360,000 tested, 1.4% active; Ca2+ swelling absorbance, 30 min;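 active = inhibition of 50% or more, scaled per plate between neutral and stimulator controls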;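 also: 0% = DMSO wells given calcium and 100% = 1 mM EGTA wells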
# MC4R antag cAMP – MC4R antagonists of cAMP signaling, primary screen, cell-based, TR-FRET, antagonist arm of biased-ligand search; Melanocortin receptor 4 (Homo sapiens), P32245; MC4R-expressing cells, MTII-stimulated cAMP, LANCE TR-FRET; inhibition, % at 6.5 µM; 360,000 tested, 0.48% active; AID 540295, 2011;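 active = inhibition above its plate's cutoff, the mean of tested wells on that plate plus 3 SD, cut at about 29% in these data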;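 also: 0% = Melanotan II alone and 100% = Melanotan II plus saturating MCL0020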
# Target sequence (P32245 whole entry, looked up): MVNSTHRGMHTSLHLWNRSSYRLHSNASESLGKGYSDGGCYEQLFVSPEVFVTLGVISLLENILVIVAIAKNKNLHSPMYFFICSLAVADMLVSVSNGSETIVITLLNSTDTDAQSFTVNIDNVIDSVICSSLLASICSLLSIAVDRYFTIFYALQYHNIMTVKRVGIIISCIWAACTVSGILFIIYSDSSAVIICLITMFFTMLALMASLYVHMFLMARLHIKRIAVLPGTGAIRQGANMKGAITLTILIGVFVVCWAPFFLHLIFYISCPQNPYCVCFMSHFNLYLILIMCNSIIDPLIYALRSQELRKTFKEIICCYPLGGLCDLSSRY
#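 Test system: U2OS cells stably expressing human melanocortin 4 receptor (MC4R); also added: Melanotan II challenge; compound: 6.5 µM single dose; timing: 30-min compound preincubation, 1-h Melanotan II challenge, 1-h detection, room temperature; signal: Eu-cAMP/anti-cAMP TR-FRET, emission 671 nm; repeats: one well per compound, no replicates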
# SMARCA2 activ – SMARCA2 (BRM) function activators, primary screen, cell-based, luminescence, high throughput; MG213 cells, MMTV-luciferase reporter, dexamethasone, overnight; activation, % at 9.1 µM; 370,000 tested, 1% active; in the data active = activation above about 7.8%;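 also: 0% = vehicle wells and 100% = reference activator wells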
# MC4R ag barr – MC4R agonists recruiting beta-arrestin, primary screen, cell-based, luminescence, agonist arm of biased-ligand search. Melanocortin receptor 4 (Homo sapiens), P32245. U2OS MC4R beta-arrestin complementation; percent of melanotan II response, DMSO zero. activation, % at 8.9 µM. 360,000 tested, 0.98% active;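 active = activation above a per-plate cutoff, the mean activation of sample wells on that plate plus 3 SD, cut at about 8% in these data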
# ATG4B inhibitor – ATG4B protease inhibitors, primary screen, biochemical, fluorescence, uHTS; ATG4B cleavage of LC3-PLA2, NBD-HPC fluorescence, 1 h; inhibition, % at 8.33 µM; 340,000 tested, 0.51% active; AID 504462, 2011; in the data active = inhibition above about 40%
# cAMP nonselect – nonselective cAMP signaling inhibitors, parental cells, counter-screen for MC4R biased antagonist project, cell-based, TR-FRET, U2OS, forskolin, triplicate. inhibition, % at 6.5 µM. AID 602193, 2012. LANCE TR-FRET. shares compounds with MC4R antag cAMP. 1,600 tested, 26% active;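 active = mean inhibition over triplicates above the low-control well mean plus 3 SD, set per campaign, cut at about 13% in these data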;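 also: signal is single emission at 671 nm which falls as cellular cAMP rises; 0% = forskolin-stimulated wells and 100% = buffer without forskolin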
# MC4R antag conf – MC4R cAMP antagonists, retest, confirmation, cell-based, TR-FRET; shares compounds with MC4R antag cAMP; MC4R-expressing cells, MTII-stimulated cAMP; inhibition, % at 6.5 µM; 1,600 tested, 27% active; AID 602195, 2012; in the data active = inhibition above about 29%;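 also: 0% = agonist stimulated wells alone and 100% = agonist stimulated wells plus saturating reference antagonist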
# * marks the source's active call; other numbers are inactive results; / = not tested or not shown.
SMILES,MPTP block,MC4R antag cAMP,SMARCA2 activ,MC4R ag barr,ATG4B inhibitor,cAMP nonselect,MC4R antag conf
CC(C)(C)c1ccc(S(=O)(=O)N2CCCC(C(=O)N3CCN(Cc4ccccc4)CC3)C2)cc1 (stereo not given),/,/,-4,/,/,/,/
CCCC[C@@H]1C(=O)N2N=Cc3cc4ccccc4cc3[C@H]2N2N=Cc3cc4ccccc4cc3[C@@H]12,/,/,-2,/,/,/,/
Cc1cc(Sc2ncnc(N)c2[N+](=O)[O-])ncn1,-1,38*,/,-1,4,16*,36*
Cn1cccc1C(=O)N1CCN(S(=O)(=O)c2ccc(C(C)(C)C)cc2)CC1,/,/,-2,/,/,/,/
CCOc1ccc(C(=O)NCC(=O)N2CCC3(CC2)NCCc2[nH]cnc23)cc1,-1,1,1,-1,-9,/,/
Cc1cccc(C)c1NC(=O)c1sc(N)nc1-c1ccccc1,0,30*,-1,1,-4,-3,5
C[C@H](CO)N1C[C@H](C)[C@@H](CN(C)C(=O)Nc2ccc3c(c2)OCO3)Oc2c(NC(=O)Nc3ccc(C(F)(F)F)cc3)cccc2C1=O,0,56*,-2,-1,-17,-2,30*
CC(C)(C)OC(=O)N1CCC(NC(=O)c2nc[nH]c2C(=O)NCC(=O)OCc2ccccc2)CC1,0,34*,0,-1,2,9,8
C[C@H]1[C@@H](c2ccccc2)Oc2c(Cl)cccc2S(=O)(=O)N1C,/,/,-4,/,/,/,/
COc1ccc(NC(=O)c2cccc(-n3c(C)ccc3C)c2)c(OC)c1,0,29*,3,-1,13,1,-4
CS(=O)(=O)c1ccc(C(=O)OCC(=O)NC23CC4CC(CC(C4)C2)C3)cc1[N+](=O)[O-],1,50*,3,-4,-11,4,62*
COc1ccc(Cc2noc(CN3CCN(Cc4cccc(Cl)c4)CC3)n2)cc1OC,0,34*,-6,-1,3,17*,-4
C[C@H](c1ccccc1)N1C[C@@H](COCc2ccccc2)Oc2cccc(Oc3ccc(F)cc3)c2S1(=O)=O,/,/,-2,/,/,/,/
COC(=O)c1ccccc1NC(=O)CNC(=O)c1ccc(OC)c(OC)c1,-3,31*,-1,1,7,6,2
CC(CCN1CCC(C(O)(c2ccccc2)c2ccccc2)CC1)Oc1ccccc1C#N (stereo not given),/,/,-5,/,/,/,/
O=C(Nc1ccc(C(=O)O)cc1)Nc1cccc2ccccc12,-2,4,-3,-1,-13,/,/
COC(=O)CSc1ncnc2c1cnn2Cc1ccccc1,-2,4,0,-1,-4,/,/
COC(=O)[C@]12C[C@H](CC(=O)NCCCCc3ccccc3)C(=O)N(Cc3ccccc3)C1=C[C@H](C(C)C)O[C@@H]2C1CC1,/,/,-8,/,/,/,/
COc1ccc(-c2cc(C(=O)N(C)CC(=O)Nc3ccccc3C(F)(F)F)c3ccccc3n2)cc1OC,1,31*,0,-1,-4,2,12
Cc1cccn2c(CN3CCSCC3)c(C(=O)N3CCOCC3)nc12,1,29*,-5,0,9,1,4
CCOC(=O)c1cc(NC(=O)CCC(=O)O)ccc1N1CCCCC1,-1,3,-5,0,-2,/,/
Cc1cc2oc(C(=O)N(Cc3ccccc3)C3CCS(=O)(=O)C3)cc(=O)c2cc1Cl (stereo not given),-3,30*,-1,1,-20,1,11
CC1=NOC(=O)/C1=C\c1ccc(-c2ccccc2Br)o1,3,62*,-2,-3,16,9,11
